Columns and labels:
[1] = molecular target: T1, Dual specificity tyrosine-phosphorylation-regulated kinase 1A (Homo sapiens, UniProt Q13627); test: Inhibition of DYRK1A in human pancreatic islets assessed as induction of pancreatic beta-cells replication measured after 48 hrs by Hoechst 33342 staining based analysis
Summary of the method: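 Human islets (85-95% purity) rested 12 h in low-glucose DMEM with 10% FBS and 20 nM exendin-4. Dispersed to single cells and plated on 804G-conditioned-matrix 384-well plates for 48 h. Treated 48 h, then fixed with 4% PFA. Stained with anti-insulin, anti-Ki-67 and 4 μM Hoechst 33342; Ki67+Insulin+/Insulin+ scored by high-content imaging against per-plate cutoffs.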

[2] = molecular target: T1, Dual specificity tyrosine-phosphorylation-regulated kinase 1A; test: Inhibition of human DYRK1A transfected in HEK293T cells co-transfected with Renilla plasmid, pGL3-NFAT and NFATc1 assessed as derepression of NFAT-dependent luciferase activity measured after 48 hrs by luciferase assay; assay type: cell-based, HEK-293T
Summary of the method: (§1)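 HEK293T cells transfected with PEI using DYRK1A, Renilla plasmid, IL-2-based pGL3-NFAT firefly reporter and NFATc1. Next day the same transfected population was split into 96-well plates; 6 h later cells were treated for 48 h (11-point dose curve, n = 4), then lysed. EC50 from firefly/Renilla ratio, 4-parameter agonist fit. CC50 from loss of constitutive Renilla signal, 4-parameter inhibitor fit.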

HEK-293T = test: Cytotoxicity against human HEK293T cells transfected with DYRK1A co-tranfected with Renilla plasmid, pGL3-NFAT and NFATc1 assessed as reduction in luciferase activity by measuring cell number; assay type: cell-based; conditions: hek-293t; summary of the method: as §1
Homo sapiens = organism: Homo sapiens; test: Selectivity index, ratio of CC50 for human HEK293T cells transfected with DYRK1A co-tranfected with Renilla plasmid, pGL3-NFAT and NFATc1 assessed as reduction in luciferase activity by measuring cell number to EC50 for human DYRK1A transfected in HEK293T cells co-transfected with Renilla plasmid, pGL3-NFAT and NFATc1 assessed as derepression of NFAT-dependent luciferase activity measured after 48 hrs by luciferase assay; assay type: cell-based; summary of the method: as §1
[3] = molecular target: T2, Tyrosine-protein kinase ABL1 (Homo sapiens, UniProt P00519); test: Inhibition of wild-type human non-phosphorylated ABL1 (S229 to K512 residues) expressed in mammalian expression system assessed as residual activity at 500 nM by Kinomescan method relative to control
Summary of the method: (§2)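 Kinase panel of 468 kinases, scored as residual activity at 100 nM or 500 nM test compound.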

[4] = molecular target: T2, Tyrosine-protein kinase ABL1; test: Inhibition of wild-type human phosphorylated ABL1 (S229 to K512 residues) expressed in mammalian expression system assessed as residual activity at 500 nM by Kinomescan method relative to control; summary of the method: as §2
[5] = molecular target: T1, Dual specificity tyrosine-phosphorylation-regulated kinase 1A; test: Inhibition of wild-type human partial length DYRK1A (H129 to S509 residues) expressed in mammalian expression system assessed as residual activity at 500 nM by Kinomescan method relative to control; summary of the method: as §2
[6] = molecular target: T3, Aurora kinase A (Homo sapiens) (UniProt O14965); test: Inhibition of wild-type human partial length AURKA (E122 to K401 residues) expressed in mammalian expression system assessed as residual activity at 500 nM by Kinomescan method relative to control; summary of the method: as §2
T3 sequence (whole entry): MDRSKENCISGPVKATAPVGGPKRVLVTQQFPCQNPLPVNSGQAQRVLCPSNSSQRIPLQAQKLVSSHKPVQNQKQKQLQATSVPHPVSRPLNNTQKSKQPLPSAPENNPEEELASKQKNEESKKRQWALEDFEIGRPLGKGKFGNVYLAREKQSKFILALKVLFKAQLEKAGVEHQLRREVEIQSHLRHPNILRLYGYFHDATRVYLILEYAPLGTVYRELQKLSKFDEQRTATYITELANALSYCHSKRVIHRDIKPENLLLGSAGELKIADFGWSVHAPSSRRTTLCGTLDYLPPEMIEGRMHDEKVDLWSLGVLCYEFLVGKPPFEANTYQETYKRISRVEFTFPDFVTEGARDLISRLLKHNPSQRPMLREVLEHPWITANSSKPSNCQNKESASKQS

Aurora kinase B [7] = molecular target: T4, Aurora kinase B (Homo sapiens, UniProt Q96GD4); test: Inhibition of wild-type human partial length AURKB (D25 to A303 residues) expressed in mammalian expression system assessed as residual activity at 500 nM by Kinomescan method relative to control; summary of the method: as §2
[8] = molecular target: Dual specificity mitogen-activated protein kinase kinase 1 (Homo sapiens) (UniProt Q02750); test: Inhibition of wild-type human full length MEK1 (M1 to V393 residues) expressed in mammalian expression system assessed as residual activity at 500 nM by Kinomescan method relative to control; summary of the method: as §2
[9] = molecular target: Dual specificity mitogen-activated protein kinase kinase 2 (Homo sapiens) (UniProt P36507); test: Inhibition of wild-type human full length MEK2 (M1 to V400 residues) expressed in mammalian expression system assessed as residual activity at 500 nM by Kinomescan method relative to control; summary of the method: as §2
[10] = molecular target: Maternal embryonic leucine zipper kinase (Homo sapiens, UniProt Q14680); test: Inhibition of wild-type human full length MELK (M1 to V651 residues) expressed in bacterial expression system assessed as residual activity at 500 nM by Kinomescan method relative to control; summary of the method: as §2
Aurora kinase B [11] = molecular target: T4, Aurora kinase B; test: Inhibition of AURKB in human HEK293T cells assessed as reduction in cell viability at 30 to 70 nM measured after 48 hrs; assay type: cell-based; conditions: hek-293t, 0.27 µM, in the assay text read “30 to 270 nM” for “30 to 70 nM”
Summary of the method: (§3)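 HEK293T cells treated 48 h with the compound alone or combined with a second kinase inhibitor at the stated level, then fixed, stained and counted. Cell number expressed as a percentage of untreated wells; n = 4-16.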

AURKB (Aurora kinase B) [12] = molecular target: T5, AURKB (Aurora kinase B) (Homo sapiens, UniProt Q96GD4); test: Inhibition of AURKB in human HEK293T cells assessed as reduction in cell viability at 90 to 270 nM measured after 48 hrs in presence of 40 nM AZD-1152-HQPA relative to control; assay type: cell-based, HEK-293T; summary of the method: as §3
AURKB (Aurora kinase B) [13] = molecular target: T5, AURKB (Aurora kinase B); test: Inhibition of AURKB in human HEK293T cells assessed as reduction in cell viability at 90 to 270 nM measured after 48 hrs in presence of 40 nM MLN-8054 relative to control; assay type: cell-based, HEK-293T; summary of the method: as §3
AURKB (Aurora kinase B) [14] = molecular target: T5, AURKB (Aurora kinase B); test: Inhibition of AURKB in human HEK293T cells assessed as reduction in cell viability at 30 nM measured after 48 hrs in presence of 3 uM MK-5108 relative to control; assay type: cell-based, HEK-293T; summary of the method: as §3
AURKB (Aurora kinase B) [15] = molecular target: T5, AURKB (Aurora kinase B); test: Inhibition of AURKB in human HEK293T cells assessed as reduction in cell viability at 90 nM measured after 48 hrs in presence of 3 uM MK-5108 relative to control; assay type: cell-based, HEK-293T; summary of the method: as §3
AURKB (Aurora kinase B) [16] = molecular target: T5, AURKB (Aurora kinase B); test: Inhibition of AURKB in human HEK293T cells assessed as reduction in cell viability at 270 nM measured after 48 hrs in presence of 3 uM MK-5108 relative to control; assay type: cell-based, HEK-293T; summary of the method: as §3
Aurora kinase B [17] = molecular target: T4, Aurora kinase B; test: Inhibition of AURKB in human HEK293T cells assessed as reduction in cell viability at 270 nM measured after 48 hrs in presence of 10 uM TAK-733; assay type: cell-based; conditions: hek-293t, 0.27 µM; summary of the method: as §3
[18] = molecular target: T2, Tyrosine-protein kinase ABL1; test: Inhibition of ABL1 in human HEK293T cells assessed as cell death at 30 to 270 nM measured after 48 hrs in presence of 1 uM imatinib; assay type: cell-based; conditions: hek-293t, 0.27 µM, in the assay text read “3 uM imatinib” for “1 uM imatinib”; summary of the method: as §3
[19] = molecular target: T2, Tyrosine-protein kinase ABL1; test: Inhibition of ABL1 in human HEK293T cells assessed as cell death at 30 to 270 nM measured after 48 hrs in presence of 1 uM dasatinib; assay type: cell-based; conditions: hek-293t, 0.27 µM; summary of the method: as §3
[20] = Cytotoxicity against mouse R7T1 cells assessed as reduction in cell viability measured after 48 hrs by Hoechst 33342 staining based analysis
Summary of the method: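 Mouse R7T1 β-cells cultured in high-glucose DMEM with 10% FBS, doxycycline and pyruvate, plated at 25,000 cells/well. Treated in quadruplicate 6 h later (0.169–10,000 nM) for 48 h. Cells fixed in paraformaldehyde and stained with 4 μM Hoechst 33342; nuclei counted by high-content imaging.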

[21] = Selectivity index, ratio of CC50 for mouse R7T1 cells assessed as reduction in cell viability measured after 48 hrs by Hoechst 33342 staining based analysis to MEC for inhibition of DYRK1A in human pancreatic islets assessed as induction of pancreatic beta-cells replication measured after 48 hrs by Hoechst 33342 staining based analysis
[22] = Half life in human liver microsomes at 1 uM preincubated for 10 mins followed by NADPH addition and measured up to 40 mins by LC-MS/MS analysis; assay type: ADME, Microsome
Summary of the method: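 Human or mouse liver microsomes, each run separately, in 100 mM KxPO4 pH 7.4 with 10 mM MgCl2 and 1 μM test compound. Pre-incubated 10 min at 37 °C, then started with 1 mM NADPH. Quenched in acetonitrile stop solution at 0, 10, 20 and 40 min, centrifuged, diluted and analysed by LC-MS/MS.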

[23] = Apparent permeability in human Caco2 cells measured after 2 hrs by LC-MS/MS analysis; assay type: ADME, cell-based, Caco-2; conditions: Caco-2
Summary of the method: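 Caco-2 monolayers grown on polycarbonate filter inserts (5 × 10⁵ cells/well seeded) and differentiated 21 ± 4 days. Transport run in HBSS with 25 mM HEPES, pH 7.4, 37 °C; compound added donor side. Receiver sampled over 2 h, donor at 0 and 2 h; LC-MS/MS with internal standard. Papp = (dC_rec/dt)/(A × C0,donor) × 10^6.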

T2 sequence (P00519 whole entry, the tested form may be a part): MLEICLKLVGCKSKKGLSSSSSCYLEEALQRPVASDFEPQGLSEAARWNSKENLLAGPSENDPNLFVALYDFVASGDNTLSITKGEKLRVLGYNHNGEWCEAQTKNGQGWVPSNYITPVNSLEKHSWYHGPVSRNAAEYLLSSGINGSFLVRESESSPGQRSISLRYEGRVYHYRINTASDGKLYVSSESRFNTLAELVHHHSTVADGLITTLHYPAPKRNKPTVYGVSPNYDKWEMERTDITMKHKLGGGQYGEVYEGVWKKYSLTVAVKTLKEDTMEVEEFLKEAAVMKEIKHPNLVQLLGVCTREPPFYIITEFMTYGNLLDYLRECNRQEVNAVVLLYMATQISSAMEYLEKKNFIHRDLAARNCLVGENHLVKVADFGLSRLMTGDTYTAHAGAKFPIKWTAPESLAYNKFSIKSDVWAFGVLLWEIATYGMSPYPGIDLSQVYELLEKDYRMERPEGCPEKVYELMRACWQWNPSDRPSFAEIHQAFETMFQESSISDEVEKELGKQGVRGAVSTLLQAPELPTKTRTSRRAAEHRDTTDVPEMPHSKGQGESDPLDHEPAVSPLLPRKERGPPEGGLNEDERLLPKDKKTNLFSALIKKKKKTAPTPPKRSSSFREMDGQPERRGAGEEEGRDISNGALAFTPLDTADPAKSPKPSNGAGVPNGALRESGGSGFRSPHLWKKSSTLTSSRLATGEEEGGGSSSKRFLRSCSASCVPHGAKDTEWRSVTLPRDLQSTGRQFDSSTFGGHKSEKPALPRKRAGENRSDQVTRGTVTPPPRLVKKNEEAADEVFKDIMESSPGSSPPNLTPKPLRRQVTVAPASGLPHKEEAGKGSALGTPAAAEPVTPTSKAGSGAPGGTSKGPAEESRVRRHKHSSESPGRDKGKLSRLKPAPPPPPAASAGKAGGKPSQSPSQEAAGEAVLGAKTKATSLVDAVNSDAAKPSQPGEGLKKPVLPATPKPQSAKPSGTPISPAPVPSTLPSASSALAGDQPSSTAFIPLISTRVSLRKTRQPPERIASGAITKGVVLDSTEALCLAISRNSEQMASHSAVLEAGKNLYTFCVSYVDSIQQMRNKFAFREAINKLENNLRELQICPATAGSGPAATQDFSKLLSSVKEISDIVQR
T4 sequence (Q96GD4 whole entry, the tested form may be a part): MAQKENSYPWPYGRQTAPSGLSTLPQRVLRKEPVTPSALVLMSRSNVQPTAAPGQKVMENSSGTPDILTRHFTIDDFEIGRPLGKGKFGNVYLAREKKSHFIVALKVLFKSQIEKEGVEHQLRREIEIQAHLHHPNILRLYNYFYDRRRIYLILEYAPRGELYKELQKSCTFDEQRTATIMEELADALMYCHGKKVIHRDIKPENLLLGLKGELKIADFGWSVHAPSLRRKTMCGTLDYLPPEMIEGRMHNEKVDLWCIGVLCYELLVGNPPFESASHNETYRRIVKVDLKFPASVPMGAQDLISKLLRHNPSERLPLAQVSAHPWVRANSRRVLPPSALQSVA
T5 sequence (Q96GD4 whole entry): as the sequence (Q96GD4 whole entry, the tested form may be a part) above
Dual specificity mitogen-activated protein kinase kinase 1 (Homo sapiens), sequence (Q02750 whole entry, the tested form may be a part): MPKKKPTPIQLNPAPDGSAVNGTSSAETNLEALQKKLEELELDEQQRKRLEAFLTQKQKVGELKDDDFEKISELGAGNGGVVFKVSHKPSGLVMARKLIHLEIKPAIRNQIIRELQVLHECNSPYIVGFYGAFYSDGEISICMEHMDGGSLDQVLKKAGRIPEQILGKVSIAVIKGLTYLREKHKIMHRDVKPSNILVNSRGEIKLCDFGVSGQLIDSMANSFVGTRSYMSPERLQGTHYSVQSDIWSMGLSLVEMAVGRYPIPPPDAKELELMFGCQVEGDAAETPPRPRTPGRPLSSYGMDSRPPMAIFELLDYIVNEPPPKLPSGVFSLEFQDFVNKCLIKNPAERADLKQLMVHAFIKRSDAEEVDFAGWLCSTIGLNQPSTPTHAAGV
Dual specificity mitogen-activated protein kinase kinase 2 (Homo sapiens), sequence (P36507 whole entry, the tested form may be a part): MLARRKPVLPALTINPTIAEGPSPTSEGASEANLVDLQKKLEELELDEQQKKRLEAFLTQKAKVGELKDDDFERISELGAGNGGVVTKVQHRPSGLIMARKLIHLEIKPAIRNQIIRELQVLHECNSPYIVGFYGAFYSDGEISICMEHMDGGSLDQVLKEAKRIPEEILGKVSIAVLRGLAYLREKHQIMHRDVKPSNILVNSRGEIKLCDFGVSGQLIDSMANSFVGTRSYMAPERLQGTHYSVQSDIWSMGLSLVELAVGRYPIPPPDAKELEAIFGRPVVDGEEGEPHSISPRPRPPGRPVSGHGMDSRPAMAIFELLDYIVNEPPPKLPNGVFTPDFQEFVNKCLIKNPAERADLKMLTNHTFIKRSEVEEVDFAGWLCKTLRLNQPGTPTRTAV
Maternal embryonic leucine zipper kinase, sequence (Q14680 whole entry, looked up, the tested form may be a part): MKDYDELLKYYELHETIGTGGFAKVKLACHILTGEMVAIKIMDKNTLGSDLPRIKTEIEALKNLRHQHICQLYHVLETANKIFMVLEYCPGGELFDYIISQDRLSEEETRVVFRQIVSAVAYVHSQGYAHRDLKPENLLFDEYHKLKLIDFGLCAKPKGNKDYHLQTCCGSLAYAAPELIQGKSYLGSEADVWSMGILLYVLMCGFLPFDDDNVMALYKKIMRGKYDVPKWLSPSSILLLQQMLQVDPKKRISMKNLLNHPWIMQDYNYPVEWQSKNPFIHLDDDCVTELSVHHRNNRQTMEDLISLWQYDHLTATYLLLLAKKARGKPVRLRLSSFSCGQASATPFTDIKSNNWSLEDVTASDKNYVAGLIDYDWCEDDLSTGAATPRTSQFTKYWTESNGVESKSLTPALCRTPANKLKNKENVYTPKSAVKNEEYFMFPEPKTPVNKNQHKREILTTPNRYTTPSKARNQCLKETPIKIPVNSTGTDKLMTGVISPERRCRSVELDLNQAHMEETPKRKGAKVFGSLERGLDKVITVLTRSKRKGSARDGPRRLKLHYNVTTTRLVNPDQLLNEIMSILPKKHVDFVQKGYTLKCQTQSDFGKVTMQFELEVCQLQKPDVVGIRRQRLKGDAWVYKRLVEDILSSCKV

## CCOC(=O)c1cnc2ccc(-c3ccncc3)nc2c1N[C@H]1CC[C@H](CN(C)C)CC1
[1]
  MEC: 27 nM
[2]
  EC50: 0.223 µM
HEK-293T
  CC50: 8.05 µM
Homo sapiens
  Ratio CC50/EC50: 36
[3]
  Activity: 43%
[4]
  Activity: 43%
[5]
  Activity: 0%
[6]
  Activity: 97%
Aurora kinase B [7]
  Activity: 67%
[8]
  Activity: 69%
[9]
  Activity: 55%
[10]
  Activity: 4.7%
Aurora kinase B [11]
  inhibition (INH): Not Active
AURKB (Aurora kinase B) [12]
  inhibition at 48 h, up to 0.27 µM: 67%
AURKB (Aurora kinase B) [13]
  inhibition at 48 h, up to 0.27 µM: 50%
AURKB (Aurora kinase B) [14]
  inhibition at 48 h, 0.03 µM: 31%
AURKB (Aurora kinase B) [15]
  inhibition at 48 h, 0.09 µM: 36%
AURKB (Aurora kinase B) [16]
  inhibition at 48 h, 0.27 µM: 34%
Aurora kinase B [17]
  inhibition (INH): Not Active
[18]
  inhibition (INH): Not Active
[19]
  inhibition (INH): Not Active
[20]
  CC50: 3.86 µM
[21]
  Selectivity Index: 143
[22]
  t1/2: 32 min
[23]
  Papp at 2 h: 4.03 ×10⁻⁶ cm/s
